Converted amounts (≈) assume the structure as drawn.
Columns and labels:
[1] = Elimination half life in cynomolgus monkey at 1 mg/kg, po; format: ADME, organism-based, Macaca fascicularis; conditions: in vivo, read-out: beta t1/2 (converted)
In short: (§1)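 Single 1 mg/kg dose given IV or PO to rats, dogs and monkeys. Plasma pharmacokinetic parameters were derived and reported as mean SD, N = 4.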

[2] = Total clearance in Sprague-Dawley rat at 1 mg/kg, iv; format: ADME, organism-based; conditions: in vivo
In short: (§2)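 A single intravenous injection at 1 mg/kg was given. Plasma concentration–time data gave total clearance (CL_total, mL/min/kg) and steady-state volume of distribution (Vd_ss, L/kg). Values are mean SD of N = 4 animals per species.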

[3] = molecular target: T1, Prostaglandin E2 receptor EP3 subtype (Homo sapiens, UniProt P43115); assay: Antagonist activity at human EP3 receptor
T1 sequence (P43115 whole entry): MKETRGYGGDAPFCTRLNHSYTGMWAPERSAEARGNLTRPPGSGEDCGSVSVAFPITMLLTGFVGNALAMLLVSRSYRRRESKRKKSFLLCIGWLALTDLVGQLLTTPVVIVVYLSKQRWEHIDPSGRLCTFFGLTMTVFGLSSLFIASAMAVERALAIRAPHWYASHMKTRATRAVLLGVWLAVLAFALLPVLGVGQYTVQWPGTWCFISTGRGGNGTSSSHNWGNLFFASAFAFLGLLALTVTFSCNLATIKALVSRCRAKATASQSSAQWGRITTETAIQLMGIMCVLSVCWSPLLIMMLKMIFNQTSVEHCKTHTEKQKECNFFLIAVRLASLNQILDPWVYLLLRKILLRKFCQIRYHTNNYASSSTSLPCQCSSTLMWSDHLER

[4] = Half life in hepatocytes (unknown origin); format: ADME, cell-based, Hepatocyte
[5] = AUC (0 to infinity) in Beagle dog at 1 mg/kg, po; format: ADME, organism-based, Canis lupus familiaris; design: dose 1 mg/kg, time infinity, route oral; conditions: in vivo; in short: as §1
[6] = Cmax in cynomolgus monkey at 1 mg/kg, po; format: ADME, organism-based, Macaca fascicularis; design: dose 1 mg/kg, route oral; conditions: in vivo; in short: as §1
[7] = AUC (0 to infinity) in Sprague-Dawley rat at 1 mg/kg, iv; format: ADME, organism-based; design: dose 1 mg/kg, route intravenous, time infinity; conditions: in vivo; in short: as §1
[8] = test system: Rattus norvegicus; assay: Analgesic activity in po dosed rat model of chronic inflammatory pain assessed as inhibition of CFA-induced weight bearing deficit; format: functional
In short: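 Chronic inflammatory pain was modelled in rats with CFA and read out as weight bearing deficit after oral dosing. The value is the minimum effective dose (MED, mg/kg PO).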

[9] = molecular target: T2, Prostaglandin E2 receptor EP4 subtype (Homo sapiens, UniProt P35408); assay: Antagonist activity at human EP4 receptor expressed in HEK293 cells assessed as inhibition of PGE2-induced cAMP level by HTS assay; format: functional, cell-based
[10] = AUC (0 to infinity) in cynomolgus monkey at 1 mg/kg, iv; format: ADME, organism-based, Macaca fascicularis; design: dose 1 mg/kg, route intravenous, time infinity; conditions: in vivo; in short: as §1
[11] = test system: CYP1A; assay: Inhibition of CYP1A (unknown origin) at 1 uM relative to control; format: ADME; conditions: human
In short: (§3)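 CYP1A, CYP2C9, CYP2C19, CYP2D6 and CYP3A activities were each tested with 1 µM test article. Results are given as percent inhibition of enzyme activity.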

[12] = Antagonist activity at human DP receptor
[13] = Total clearance in Beagle dog at 1 mg/kg, iv; format: ADME, organism-based, Canis lupus familiaris; conditions: in vivo; in short: as §2
[14] = Tmax in cynomolgus monkey at 1 mg/kg, po; format: ADME, organism-based, Macaca fascicularis; conditions: in vivo
In short: (§4)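 Oral administration of the compound; Tmax is from plasma concentration–time profiles. Values are mean SD of N = 4 animals per species.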

[15] = Volume of distribution at steady state in Sprague-Dawley rat at 1 mg/kg, iv; format: ADME, organism-based; conditions: in vivo, read-out: Vdss; in short: as §2
[16] = AUC (0 to infinity) in Beagle dog at 1 mg/kg, iv; format: ADME, organism-based, Canis lupus familiaris; design: dose 1 mg/kg, time infinity, route intravenous; conditions: in vivo; in short: as §1
[17] = test system: CYP3A; assay: Inhibition of CYP3A (unknown origin) at 1 uM relative to control; format: ADME; conditions: human; in short: as §3
[18] = Elimination half life in Sprague-Dawley rat at 1 mg/kg, iv; format: ADME, organism-based; conditions: in vivo, read-out: beta t1/2 (converted); in short: as §1
[19] = Solubility of the compound in pH 5.8 water for injection; format: physicochemical
[20] = molecular target: T3, Prostaglandin E2 receptor EP4 subtype (Rattus norvegicus, UniProt P43114); assay: Antagonist activity at rat recombinant EP4 receptor assessed as inhibition of PGE2-induced cAMP level by cell based assay; format: functional; conditions: read-out: pA2 (converted)
In short: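 Functional antagonism was measured as inhibition of PGE2-induced cAMP in cells transfected with rodent EP4 (mouse or rat). The value is expressed as pA2.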

[21] = Cmax in Sprague-Dawley rat at 1 mg/kg, po; format: ADME, organism-based; design: dose 1 mg/kg, route oral; conditions: in vivo; in short: as §1
[22] = Lipophilicity, log D of the compound at pH 6.5; format: physicochemical; conditions: buffer
[23] = Oral bioavailability in Sprague-Dawley rat at 1 mg/kg; format: ADME, organism-based; conditions: in vivo; in short: as §1
[24] = Oral bioavailability in Beagle dog at 1 mg/kg; format: ADME, organism-based, Canis lupus familiaris; conditions: in vivo; in short: as §1
[25] = molecular target: T4, Prostaglandin E2 receptor EP1 subtype (Homo sapiens, UniProt P34995); assay: Antagonist activity at human EP1 receptor
T4 sequence (P34995 whole entry): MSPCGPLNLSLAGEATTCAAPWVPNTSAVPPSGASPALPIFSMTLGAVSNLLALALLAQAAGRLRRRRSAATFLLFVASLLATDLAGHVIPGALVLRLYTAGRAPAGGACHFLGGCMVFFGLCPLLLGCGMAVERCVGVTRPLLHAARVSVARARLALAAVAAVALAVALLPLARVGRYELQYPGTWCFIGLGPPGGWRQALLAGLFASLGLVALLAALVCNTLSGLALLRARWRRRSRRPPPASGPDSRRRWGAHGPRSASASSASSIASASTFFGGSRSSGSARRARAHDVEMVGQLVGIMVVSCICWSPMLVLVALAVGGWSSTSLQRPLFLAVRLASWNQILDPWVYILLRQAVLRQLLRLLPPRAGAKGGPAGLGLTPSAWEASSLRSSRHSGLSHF

[26] = Elimination half life in Beagle dog at 1 mg/kg, po; format: ADME, organism-based, Canis lupus familiaris; conditions: in vivo, read-out: beta t1/2 (converted); in short: as §1
[27] = Total clearance in cynomolgus monkey at 1 mg/kg, iv; format: ADME, organism-based, Macaca fascicularis; conditions: in vivo; in short: as §2
[28] = molecular target: T3, Prostaglandin E2 receptor EP4 subtype; assay: Antagonist activity at rat recombinant EP4 receptor
[29] = molecular target: T2, Prostaglandin E2 receptor EP4 subtype; assay: Displacement of [3H]PGE from human EP4 receptor expressed in HEK293 cell membranes
In short: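 Membrane binding assay using [3H]PGE2 with membranes from HEK-293 cells expressing human EP4. The value is expressed as Ki.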

[30] = molecular target: CYP2C9 (Homo sapiens, UniProt P11712); assay: Inhibition of CYP2C9 (unknown origin) at 1 uM relative to control; format: ADME; in short: as §3
[31] = Tmax in Sprague-Dawley rat at 1 mg/kg, po; format: ADME, organism-based; conditions: in vivo; in short: as §4

T2 sequence (P35408 whole entry): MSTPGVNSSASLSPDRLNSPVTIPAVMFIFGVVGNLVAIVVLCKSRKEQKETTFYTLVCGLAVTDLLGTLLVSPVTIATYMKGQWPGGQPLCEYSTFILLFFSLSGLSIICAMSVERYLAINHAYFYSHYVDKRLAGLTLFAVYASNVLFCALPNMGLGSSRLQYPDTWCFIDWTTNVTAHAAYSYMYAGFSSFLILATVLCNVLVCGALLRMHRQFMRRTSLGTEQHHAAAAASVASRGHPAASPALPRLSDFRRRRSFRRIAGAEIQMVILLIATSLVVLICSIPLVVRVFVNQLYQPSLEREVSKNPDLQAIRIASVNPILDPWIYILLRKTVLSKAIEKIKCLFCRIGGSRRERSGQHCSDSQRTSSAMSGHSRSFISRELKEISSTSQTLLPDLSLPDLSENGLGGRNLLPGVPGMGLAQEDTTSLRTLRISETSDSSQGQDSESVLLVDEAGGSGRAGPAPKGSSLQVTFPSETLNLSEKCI
T3 sequence (P43114 whole entry): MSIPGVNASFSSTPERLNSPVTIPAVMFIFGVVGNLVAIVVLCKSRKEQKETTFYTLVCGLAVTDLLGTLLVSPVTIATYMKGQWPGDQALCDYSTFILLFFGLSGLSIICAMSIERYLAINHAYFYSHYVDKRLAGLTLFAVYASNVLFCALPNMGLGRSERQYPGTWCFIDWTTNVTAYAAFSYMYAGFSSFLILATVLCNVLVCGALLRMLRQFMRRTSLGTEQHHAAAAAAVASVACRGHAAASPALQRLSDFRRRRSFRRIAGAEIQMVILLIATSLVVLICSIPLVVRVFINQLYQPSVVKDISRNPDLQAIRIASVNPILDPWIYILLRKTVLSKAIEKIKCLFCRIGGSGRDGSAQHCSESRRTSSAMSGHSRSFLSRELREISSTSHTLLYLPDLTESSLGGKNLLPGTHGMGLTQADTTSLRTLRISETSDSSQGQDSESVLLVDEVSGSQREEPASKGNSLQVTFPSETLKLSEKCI
CYP2C9, sequence (P11712 whole entry): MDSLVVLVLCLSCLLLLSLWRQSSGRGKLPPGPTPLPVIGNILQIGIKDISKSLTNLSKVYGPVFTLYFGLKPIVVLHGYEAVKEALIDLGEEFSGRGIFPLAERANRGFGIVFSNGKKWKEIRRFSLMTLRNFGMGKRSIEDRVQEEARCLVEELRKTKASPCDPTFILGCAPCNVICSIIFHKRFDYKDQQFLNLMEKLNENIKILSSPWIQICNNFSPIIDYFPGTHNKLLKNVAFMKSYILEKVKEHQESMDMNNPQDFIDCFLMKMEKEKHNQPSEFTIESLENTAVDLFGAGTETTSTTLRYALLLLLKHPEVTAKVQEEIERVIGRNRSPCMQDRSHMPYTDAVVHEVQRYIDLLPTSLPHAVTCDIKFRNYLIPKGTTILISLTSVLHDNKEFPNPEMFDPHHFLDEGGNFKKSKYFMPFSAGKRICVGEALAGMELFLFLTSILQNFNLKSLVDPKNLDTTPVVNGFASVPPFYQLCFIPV

## C[C@H](NC(=O)c1cc(Cl)cnc1Oc1cccc(F)c1)c1ccc(C(=O)O)cc1
[1]
  half-life: 21.9 h
[2]
  clearance: 1.75 mL/min/kg
[3]
  IC50: > 20000 nM
  Ki: > 6000 nM
[4]
  half-life: > 6 h
[5]
  AUC(0-inf): 6080 ng·h/mL
[6]
  Cmax: 76 ng/mL
[7]
  AUC(0-inf): 9620 ng·h/mL
[8]
  inhibition: Dose-dependent effect
[8]; read-out: MED
  minimal effective dose: 1 mg/kg
[9]
  A2: 1.1 nM
  IC50: 16.3 nM
[9]; read-out: pA2 (converted)
  Kb: 1.07 nM
[10]
  AUC(0-inf): 3390 ng·h/mL
[11]
  inhibition at 1 µM: < 5%
[12]
  Ki: > 6000 nM
[13]
  clearance: 2.3 mL/min/kg
[14]
  Tmax: 8 h
[15]
  Vd: 0.593 L/kg
[16]
  AUC(0-inf): 7490 ng·h/mL
[17]
  inhibition at 1 µM: < 5%
[18]
  half-life: 4.59 h
[19]
  solubility: 4.3 µg/mL (≈ 10.4 µM)
[20]
  Kb: 4.57 nM
[21]
  Cmax: 994 ng/mL
[22]
  logD: 1.5
[23]
  bioavailability: 73.6%
[24]
  bioavailability: 80.6%
[25]
  IC50: > 20000 nM
  Ki: > 6000 nM
[26]
  half-life: 7.95 h
[27]
  clearance: 5.31 mL/min/kg
[28]
  Ki: 6.1 nM
[29]
  IC50: 2.4 nM
  Ki: 0.97 nM
[30]
  inhibition at 1 µM: < 5%
[31]
  Tmax: 0.75 h
